Article PMC8841436 (Clinical and Translational Science, 2021)

Tests used:
[1] = tested on: experimental autoimmune encephalomyelitis; experiment: Experimental autoimmune encephalomyelitis; format: in vivo; conditions: EAE mouse model; unpublished data
[2] = tested on: healthy volunteers; experiment: Phase 1 safety and tolerability; format: in vivo, human; conditions: for Diarrhea, participants with adverse event / Headache, participants with adverse event: part B MAD
[3] = Plasma pharmacokinetics, part A; format: in vivo, human; conditions: for half-life / Tmax / AUC(0-inf) / AUC(0-t) / Cmax: human, in vivo
[4] = Urine pharmacokinetics, 60 mg cohort part A; format: in vivo, human
[5] = Plasma protein binding by equilibrium dialysis; format: in vitro ADME; conditions: human
[6] = tested on: lymphocyte subpopulations (T/B/NK/monocyte counts); experiment: Flow cytometry analysis of immune cell subsets in whole blood, part B; format: in vivo, human
How it was run: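 Healthy volunteers got oral liquid test compound (7.5, 15, 30, 60 or 90 mg) or matching placebo once daily for 10 days, fasted. Whole blood was drawn predose on days 1, 4 and 10. Flow cytometry counted T, B, NK and monocytes with CD3, CD4, CD8, CD14, CD19 and CD16/56 antibodies. Naïve (CD19+ CD27-) and memory (CD19+ CD27+) B cells were also counted. Error bars are SD.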

[7] = Plasma pharmacokinetics, part B; conditions: human, in vivo, n = 8
[8] = 7.5 mg q.d. 10 days, 8 participants
[9] = 15 mg q.d. 10 days, 8 participants
[10] = 30 mg q.d. 10 days, 8 participants
[11] = 60 mg q.d. 10 days, 8 participants
[12] = 90 mg q.d. 10 days, 8 participants
[13] = all tolebrutinib doses, 40 participants

C=CC(=O)N1CCC[C@@H](n2c(=O)n(-c3ccc(Oc4ccccc4)cc3)c3c(N)nccc32)C1 [tolebrutinib]
Protection from disease induction [1]: dose‐dependent protection
Serious treatment-emergent adverse events ([2]; part A (SAD)): no serious treatment‐emergent adverse events
Tolerability ([2]; part A (SAD), single doses 5-120 mg): well‐tolerated
Severity of treatment-related TEAEs ([2]; part B (MAD), all combined dose groups): mild
Diarrhea, participants with adverse event [2, 8]: 1
Headache, participants with adverse event [2, 8]: 2
Diarrhea, participants with adverse event [2, 9]: 1
Headache, participants with adverse event [2, 9]: 1
Diarrhea, participants with adverse event [2, 10]: 2
Headache, participants with adverse event [2, 10]: 1
Diarrhea, participants with adverse event [2, 11]: 0
Headache, participants with adverse event [2, 11]: 0
Diarrhea, participants with adverse event [2, 12]: 5
Headache, participants with adverse event [2, 12]: 0
Diarrhea, participants with adverse event [2, 13]: 9
Headache, participants with adverse event [2, 13]: 4
half‐life (mean) ([3]; after oral administration, fasting, across doses): 1.5 to 2 h
Dose proportionality of exposure ([3]; dose levels between 15 and 60 mg): approximately dose proportional
half-life ([3]; half‐life, plasma, as summarised in CSF section): 1.5 to 2 h
Tmax ([3]; po): ~1 h
AUC(0-inf) ([3]; po, 5 mg): 1.39 ng·h/mL
AUC(0-t) ([3]; po, 5 mg): 0.57 ng·h/mL
Cmax ([3]; po, 5 mg): 0.369 ng/mL
Tmax ([3]; po, 5 mg): 1 h
half-life ([3]; po, 5 mg, t 1/2, SAD, single oral 5 mg, fasting, mean, n = 6): 1.92 h
AUC(0-inf) ([3]; po, 15 mg): 4.06 ng·h/mL
AUC(0-t) ([3]; po, 15 mg): 3.67 ng·h/mL
Cmax ([3]; po, 15 mg): 1.97 ng/mL
Tmax ([3]; po, 15 mg): 1 h
half-life ([3]; po, 15 mg, t 1/2, SAD, single oral 15 mg, fasting, mean, n = 6): 1.39 h
AUC(0-inf) ([3]; po, 30 mg): 6.46 ng·h/mL
AUC(0-t) ([3]; po, 30 mg): 6.04 ng·h/mL
Cmax ([3]; po, 30 mg): 3.12 ng/mL
Tmax ([3]; po, 30 mg): 1 h
half-life ([3]; po, 30 mg, t 1/2, SAD, single oral 30 mg, fasting, mean, n = 6): 1.47 h
AUC(0-inf) ([3]; po, 60 mg): 15.9 ng·h/mL
AUC(0-t) ([3]; po, 60 mg): 15.6 ng·h/mL
Cmax ([3]; po, 60 mg): 6.89 ng/mL
Tmax ([3]; po, 60 mg): 1.5 h
half-life ([3]; po, 60 mg, t 1/2, SAD, single oral 60 mg, fasting, mean, n = 6): 1.67 h
AUC(0-inf) ([3]; po, 120 mg): 62.6 ng·h/mL
AUC(0-t) ([3]; po, 120 mg): 61.6 ng·h/mL
Cmax ([3]; po, 120 mg): 32.3 ng/mL
Tmax ([3]; po, 120 mg): 1 h
half-life ([3]; po, 120 mg, t 1/2, SAD, single oral 120 mg, fasting, mean, n = 6): 2.18 h
Dose proportionality of Cmax and AUC (power model) ([3]; single doses 5 to 120 mg): more than dose proportional
CL renal ([4]; human, urine, po, 60 mg): ~5 mL/min
total mean amount recovered unchanged in urine ([4]; single oral 60 mg, fasted, after 12 h): 4.2 µg
fraction unbound [5]: ~0.065
circulating total B cell levels (both naïve and memory B cells) ([6]; day 4 and day 10, all part B cohorts): Elevated
B cell depletion ([6]; part B MAD): did not result in B cell depletion
other immune cell populations: T cells (total CD3, CD4, CD8), monocytes, NK ([6]; part B MAD): No changes
AUC ([7]; 7.5 mg, AUC0‐24, MAD 7.5 mg q.d., Day 1, mean): 2.12 ng·h/mL
AUC ([7]; 7.5 mg, AUC0‐24, MAD 7.5 mg q.d., Day 10, mean): 3.07 ng·h/mL
Cmax ([7]; 7.5 mg, MAD 7.5 mg q.d., Day 1, mean): 1.17 ng/mL
Cmax ([7]; 7.5 mg, MAD 7.5 mg q.d., Day 10, mean): 1.32 ng/mL
Tmax ([7]; 7.5 mg, MAD 7.5 mg q.d., Day 1, median (min – max)): 1 h
Tmax ([7]; 7.5 mg, MAD 7.5 mg q.d., Day 10, median (min – max)): 1 h
half-life ([7]; 7.5 mg, t 1/2, MAD 7.5 mg q.d., Day 1, mean): 1.45 h
half-life ([7]; 7.5 mg, t 1/2, MAD 7.5 mg q.d., Day 10, mean): 1.57 h
AUC ([7]; 15 mg, AUC0‐24, MAD 15 mg q.d., Day 1, mean): 3.82 ng·h/mL
AUC ([7]; 15 mg, AUC0‐24, MAD 15 mg q.d., Day 10, mean): 5.85 ng·h/mL
Cmax ([7]; 15 mg, MAD 15 mg q.d., Day 1, mean): 1.96 ng/mL
Cmax ([7]; 15 mg, MAD 15 mg q.d., Day 10, mean): 2.51 ng/mL
Tmax ([7]; 15 mg, MAD 15 mg q.d., Day 1, median (min – max)): 1 h
Tmax ([7]; 15 mg, MAD 15 mg q.d., Day 10, median (min – max)): 1 h
half-life ([7]; 15 mg, t 1/2, MAD 15 mg q.d., Day 1, mean): 1.4 h
half-life ([7]; 15 mg, t 1/2, MAD 15 mg q.d., Day 10, mean): 1.68 h
AUC ([7]; 30 mg, AUC0‐24, MAD 30 mg q.d., Day 1, mean): 9.67 ng·h/mL
AUC ([7]; 30 mg, AUC0‐24, MAD 30 mg q.d., Day 10, mean): 14.9 ng·h/mL
Cmax ([7]; 30 mg, MAD 30 mg q.d., Day 1, mean): 6.25 ng/mL
Cmax ([7]; 30 mg, MAD 30 mg q.d., Day 10, mean): 7.46 ng/mL
Tmax ([7]; 30 mg, MAD 30 mg q.d., Day 1, median (min – max)): 0.75 h
Tmax ([7]; 30 mg, MAD 30 mg q.d., Day 10, median (min – max)): 1 h
half-life ([7]; 30 mg, t 1/2, MAD 30 mg q.d., Day 1, mean): 1.6 h
half-life ([7]; 30 mg, t 1/2, MAD 30 mg q.d., Day 10, mean): 2.02 h
AUC ([7]; 60 mg, AUC0‐24, MAD 60 mg q.d., Day 1, mean): 24.3 ng·h/mL
AUC ([7]; 60 mg, AUC0‐24, MAD 60 mg q.d., Day 10, mean): 18.2 ng·h/mL
Cmax ([7]; 60 mg, MAD 60 mg q.d., Day 1, mean): 8.47 ng/mL
Cmax ([7]; 60 mg, MAD 60 mg q.d., Day 10, mean): 6.69 ng/mL
Tmax ([7]; 60 mg, MAD 60 mg q.d., Day 1, median (min – max)): 1.25 h
Tmax ([7]; 60 mg, MAD 60 mg q.d., Day 10, median (min – max)): 1.5 h
half-life ([7]; 60 mg, t 1/2, MAD 60 mg q.d., Day 1, mean): 1.98 h
half-life ([7]; 60 mg, t 1/2, MAD 60 mg q.d., Day 10, mean): 2.37 h
AUC ([7]; 90 mg, AUC0‐24, MAD 90 mg q.d., Day 1, mean): 35.5 ng·h/mL
AUC ([7]; 90 mg, AUC0‐24, MAD 90 mg q.d., Day 10, mean): 56.6 ng·h/mL
Cmax ([7]; 90 mg, MAD 90 mg q.d., Day 1, mean): 19.3 ng/mL
Cmax ([7]; 90 mg, MAD 90 mg q.d., Day 10, mean): 21.7 ng/mL
Tmax ([7]; 90 mg, MAD 90 mg q.d., Day 1, median (min – max)): 1 h
Tmax ([7]; 90 mg, MAD 90 mg q.d., Day 10, median (min – max)): 1.5 h
half-life ([7]; 90 mg, t 1/2, MAD 90 mg q.d., Day 1, mean): 2.1 h
half-life ([7]; 90 mg, t 1/2, MAD 90 mg q.d., Day 10, mean): 2.83 h
